The test system of assay [1] is HFF. As to the kind of experiment: Selectivity index, CC50 in HFF cell/ EC50 against HCMV. Type of assay: functional. Summed up: (§1)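 Selectivity index is the ratio of CC50 (HFF neutral red uptake) to EC50 from the matching plaque reduction assay.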
The test system of assay [2] is Human betaherpesvirus 5. Briefly: Antiviral activity against HCMV AD-169 replication. Type of assay: functional, organism-based. The following applies: Human betaherpesvirus 5, AD-169. Summed up:
(§2)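 Plaque reduction used HCMV AD-169 in HFF cells (plated 2 days ahead) or MCMV Smith in MEF cells (plated 1 day ahead), at 20-30 PFU/well in triplicate with 1 h adsorption. Infected cells were then given MEM (2% FBS) with compound diluted 1:5 from 100 µM. Plates ran 7 days (MCMV) or 8 days (HCMV) at 37 °C, followed by 6 h neutral red staining. EC50 is the concentration giving 50% plaque reduction.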

The test system of assay [3] is HFF. Briefly: Cytotoxicity against HFF cell. It is filed as functional. The note with it: Homo sapiens.
Assay [4] concerns Cowpox virus. As to the kind of experiment: Antiviral activity against Cowpox virus Brighton replication in HFF cells. Type of assay: functional, organism-based.
Assay [5] relates to HFF. As to the kind of experiment: Selectivity index, CC50 in HFF cell/ EC50 against cowpox virus. It is filed as functional. Summed up: as §1
Assay [6] relates to Murid betaherpesvirus 1. As to the kind of experiment: Antiviral activity against MCMV Smith replication. Type of assay: functional, organism-based. The following applies: Murid betaherpesvirus 1, Smith. In a few lines:
as §2

Assay [7] relates to HFF. Briefly: Selectivity index, CC50 in HFF cell/ EC50 against vaccinia virus. Type of assay: functional. Summed up: as §1
Assay [8] relates to Vaccinia virus. Briefly: Antiviral activity against Vaccinia virus Copenhagen replication in HFF cells. It is filed as functional, organism-based. The note with it: Orthopoxvirus vaccinia.
Assay [9] deals with HFF. As to the kind of experiment: Selectivity index, CC50 in HFF cell/ EC50 against MCMV. It is filed as functional. Summed up:
as §1

Where only a bound is given, the exact number is not on record here.

What is called EC50 is the concentration at which the effect is half-maximal. Read a low EC50 as a more potent agent. A word on the CC50: it is the concentration at which the toxic effect on the cells reaches its halfway point. A high value points to lower toxicity to the cells. Regarding `CCCCCCCC/C=C\CCCCCCCCOCCOP(=O)([O-])CO[C@H](CO)Cn1cnc2c(N)ncnc21.[Na+]`, the Selectivity index turned out to be 2100 in assay [1], 900 in assay [5], 2100 in assay [7] and 158 in assay [9]. The EC50 worked out at 0.003 µM in [2], 0.007 µM in [4], 0.04 µM in [6] and 0.003 µM in [8]. The compound further gave a CC50 in assay [3] of 6.3 µM.
On to `CCCCCCCCCCCCCCCCOCCCOP(=O)([O-])CO[C@H](CO)Cn1cnc2c(N)ncnc21.[Na+]`, for which the Selectivity index in assay [1] was found to be 3233; in assay [5], 485; in assay [7], 970; in assay [9], 485. Moreover, the EC50 in assay [2] is 0.003 µM; in [6], 0.002 µM. This compound came in with a CC50 in assay [3] of 9.7 µM.
For `CCCCCCCCCCCCCCCCCCOCCOP(=O)(O)CO[C@H](CO)Cn1ccc(N)nc1=O`, the EC50 in [2] amounted to 0.0009 µM; in assay [4], 0.3 µM; in assay [6], 0.001 µM; in assay [8], 0.2 µM.
For the compound `Nc1ncnc2c1ncn2C[C@@H](CO)OCP(=O)(O)O`, the Selectivity index in [1] was more than 352; in assay [5], more than 72; in [7] it was more than 107; in assay [9], more than 181. Further, the half-maximal effective concentration (EC50) stood at 0.82 µM in assay [2] and 0.16 µM in [6]. The compound also yielded a CC50 in assay [3] of more than 289 µM.
Take `CCCCCCCC/C=C\CCCCCCCCOCCCOP(=O)([O-])CO[C@H](CO)Cn1cnc2c(N)ncnc21.[Na+]`: the Selectivity index is 25000 in assay [1], 2200 in [5], 4156 in assay [7] and 750 in [9]. Also, the EC50 in assay [2] amounted to 0.003 µM; in assay [4], 0.034 µM; in assay [6], 0.1 µM; in assay [8], 0.018 µM. This compound also yielded a half-maximal cytotoxic concentration (CC50) in assay [3] of 74.8 µM.
On to `CCCCCCCCCCCCCCCCCCOCCOP(=O)([O-])CO[C@H](CO)Cn1cnc2c(N)ncnc21.[Na+]`, for which the Selectivity index in assay [1] stood at 500; in assay [5] it was 75; in assay [7], 150; in assay [9], 500. Further, the EC50 in [2] and in assay [6] was 0.003 µM each time. In [3], this compound registered a CC50 of 1.5 µM.
For the compound `CCCCCCCCCCCCCCCCOCCCOP(=O)(O)CO[C@H](CO)Cn1ccc(N)nc1=O` [BRINCIDOFOVIR], the EC50 in [2] stood at 0.0009 µM; in assay [4] it was 0.06 µM; in [6], 0.0009 µM; in assay [8], 0.08 µM.
`Nc1ccn(C[C@@H](CO)OCP(=O)(O)O)c(=O)n1.O.O` [CIDOFOVIR]: the Selectivity index was more than 264 in [1], more than 10.3 in [5], more than 12.5 in assay [7] and more than 7925 in [9]. The EC50 in assay [2] came out at 1.2 µM; in assay [4], 30.7 µM; in assay [6], 0.04 µM; in assay [8] it was 25.3 µM. The CC50 in [3] was more than 317 µM.

The record behind these values is ChEMBL document CHEMBL1139008, “Synthesis and antiviral evaluation of alkoxyalkyl derivatives of 9-(S)-(3-hydroxy-2-phosphonomethoxypropyl)adenine against cytomegalovirus and orthopoxviruses” (J Med Chem, 2006).
